In the library only some 2.6% were active in any assay of this set; here they are far more common.
PolyA inh: blocks polyadenylation in yeast reporter cells. S. cerevisiae SKY197-pL101 polyadenylation reporter, beta-gal luminescence; efflux-impaired pdr1/pdr3 knockout yeast; score 100 = 6 SD above DMSO. activity score, % at 12 µM. 300,000 compounds, 0.02% hits. AID 1875;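 active means lowest replicate activity score at least 50, where 100 means six control SD above control mean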;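 further: yeast exposed to compound for 9 h at 30 °C; higher score means more reporter readthrough which indicates perturbed polyadenylation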
T cruzi inh: blocks replication of Trypanosoma cruzi; 300,000 compounds, 1.4% hits; AID 1885; T. cruzi beta-gal in NIH3T3, luminescence, 90 h; inhibition, % (test concentration not listed);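 active means mean inhibition across valid replicates above about 55%, limit read from the data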;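 further: signal also drops with host cell toxicity which is not excluded here; 0% = plate median of DMSO wells and 100% = zero luminescence signal; higher percent means less beta-gal luminescence so fewer parasites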
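Incubation – ≥90 h infection period, 3 h prior cell attachment · System – NIH/3T3 fibroblasts plus reporter T. cruzi · Doses – compound pinned at 50 nL/well, DMSO · Read-out basis – percent inhibition of parasite-derived β-gal signal · Signal – luminescent β-galactosidase signal after 60 min lysis · Also added – 5000 T. cruzi trypomastigotes/well · Medium – Low-serum DMEM with 2% FBS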
CHT inh: inhibits the human high affinity choline transporter; B-score at 10 µM; 310,000 compounds, 0.86% hits; CHT-expressing cells, membrane potential dye, choline response; stronger effect = lower value;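 active means B-score over 3 SD under the library average, and starting fluorescence ratio not unusually high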;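 further: choline stimulus applied at its EC90 after an EC20 pre-addition; B-score computed on integrated fluorescence ratio after choline addition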
Target sequence (Q9GZV3 whole entry, looked up): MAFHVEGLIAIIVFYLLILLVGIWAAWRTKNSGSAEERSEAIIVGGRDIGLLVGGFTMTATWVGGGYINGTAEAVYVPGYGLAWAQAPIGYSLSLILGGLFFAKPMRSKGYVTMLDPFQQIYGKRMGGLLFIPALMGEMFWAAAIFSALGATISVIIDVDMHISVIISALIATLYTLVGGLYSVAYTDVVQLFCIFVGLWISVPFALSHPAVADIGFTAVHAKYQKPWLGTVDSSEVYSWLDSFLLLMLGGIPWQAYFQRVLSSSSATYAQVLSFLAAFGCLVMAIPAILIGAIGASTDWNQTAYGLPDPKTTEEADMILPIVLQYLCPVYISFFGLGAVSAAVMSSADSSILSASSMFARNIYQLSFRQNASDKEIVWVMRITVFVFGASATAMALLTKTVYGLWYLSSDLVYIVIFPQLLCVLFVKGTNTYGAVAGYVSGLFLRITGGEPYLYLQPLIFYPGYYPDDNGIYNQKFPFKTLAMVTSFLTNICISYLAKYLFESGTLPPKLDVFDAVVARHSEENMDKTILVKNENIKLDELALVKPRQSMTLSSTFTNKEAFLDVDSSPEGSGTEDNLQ
CHT PAM: allosterically activates the human high affinity choline transporter | CHT-expressing cells, membrane potential dye, choline EC20; stronger effect = higher value; LV-AA mutant CHT in HEK293 cells | 310,000 compounds, 0.49% hits | B-score at 10 µM;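 active means initial fluorescence not abnormally high and integrated response B-score, plate-corrected, over 3 SD above library mean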
Starred values were filed as active, the others as inactive; i = inactive; x = no result given.

SMILES | PolyA inh | T cruzi inh | CHT inh | CHT PAM
CC1(C)CC(NNCCC#N)=CC(=[N+]2CCCC2)C1 | 0 | 30 | i | i
NS(=O)(=O)c1ccc(-n2nncc2-c2ccco2)cc1 | 3 | -1 | i | i
CN(C)c1ccc(/C=N/N=C(N)N)cc1[N+](=O)[O-] | 1 | 78* | i | i
COCc1cc(S(=O)c2ccc(Cl)cc2)nc(C)n1 (stereo not given) | -2 | 61* | x | x
CC(=O)c1cccc(OCC(O)CNCC2COc3ccccc3O2)c1 (stereo not given) | 4 | 53 | i | i
CCC(=O)Nc1cc(-c2nn(C)c(=O)c3ccccc23)ccc1OC | -2 | -3 | i | i
COc1ccc(N2C3=C(CC4=C2CC(C)(C)CC4=O)C(=O)CC(C)(C)C3)cc1 | 4 | 64* | i | i
CC[n+]1c(/C=C2\Sc3ccccc3N2C)ccc2cccc(C)c21 | -101 | 63* | x | x
CC(C)(C)C1CCc2c(sc3ncn(N)c(=N)c23)C1 (stereo not given) | 3 | 25 | i | i
O=C(NC1CCCC1)c1cc(-c2ccc(Cl)cc2Cl)on1 | -7 | 5 | i | i
C[C@H](NC(=O)c1[nH]cnc1C(=O)Nc1ccc(CNC(=O)OC(C)(C)C)cc1)C(=O)OC(C)(C)C | 12 | 36 | i | i
COc1ccc(/C=C2/CCc3ccccc3C2=O)cc1CN1CCOCC1 | -6 | 57* | i | i
CCn1c(C)cc(/C=C2\NC(=O)N(Cc3ccc(Cl)cc3)C2=O)c1C | 2 | 55* | i | i
COc1ccc(CCC(=O)N2CCN(C3CCCCC3)CC2)cc1 | -2 | 62* | i | i
CC(C)(C)c1ccc(NC(=O)COc2ccc(-n3ccnc3)cc2)cc1 | -7 | 59* | i | i
O=[N+]([O-])c1ccc(Sc2nccn2Cc2ccccc2)c([N+](=O)[O-])c1 | -13 | 65* | i | i
OCCc1ccc(O)c(-n2nc3ccccc3n2)c1 | 14 | -8 | i | i
O=C(CCl)c1ccc2c(c1)CCN2C(=O)C1CCCCC1 | -26 | 90* | i | i
NS(=O)(=O)c1ccc(NC(=S)N2CCN(C(=O)C3CCCO3)CC2)cc1 (stereo not given) | -4 | -6 | i | i
CCOC(=O)c1c(NC(=O)C2C3CCC(O3)C2C(=O)O)sc2c1CCC(CC)C2 (stereo not given) | 9 | 3 | i | i
O=C(NC1CCN(Cc2ccccc2)CC1)c1ccc(Cn2c(=S)[nH]c3ccc(N4CCOCC4)cc3c2=O)cc1 | -3 | 60* | i | i
O=C(O)c1cccc(-n2cccc2/C=C2/SC(=O)N(CC(=O)N3CCCC3)C2=O)c1 | 30 | -19 | i | i
COC(=O)C1=C(Nc2ccc(C)cc2)C=C(C)C(C(=O)OC)C1c1cccc(OC)c1 (stereo not given) | 4 | 58* | i | i
Cc1cc2ccccn2c1C(=O)c1cccc([N+](=O)[O-])c1 | -9 | -12 | i | i
CCOC(=O)c1c(NC(=O)Cn2cnc([N+](=O)[O-])n2)sc(C)c1C | -13 | 72* | i | i
SMILES | PolyA inh | T cruzi inh | CHT inh | CHT PAM
CN(C)CCc1cc2c(c3c1ccc1ccccc13)OCO2 | 59* | 34 | i | i
Cc1cccc(C(=O)O/N=C/c2c(N3CCOCC3)n(C)c3ccccc23)c1 | -27 | 73* | i | i
Clc1ccccc1OCCn1nnc2ccccc21 | -38 | -9 | i | i
O=c1[nH]nc(Cc2ccc([N+](=O)[O-])cc2)c2ccccc12 | 7 | 3 | i | i
COc1ccc2nc(C)cc(N/N=C/c3cccc(OC)c3O)c2c1 | 5 | 18 | i | i
CC(=O)NCCn1c(SCc2cc(F)ccc2F)nc2ccccc2c1=O | -3 | 68* | i | i
O=C(CCCCCN1C(=O)[C@@H]2Cc3ccccc3CN2C1=O)Nc1ccccc1Cl | -7 | 9 | i | i
COc1ccccc1C(=O)NC(=S)Nc1ccc(N2CCCC2)cc1 | -10 | 56* | i | i
CN(CCOc1ccccc1)CC(O)COCc1ccccc1F (stereo not given) | -2 | 55* | i | i
Cc1cc(Nc2cccc(F)c2)nc(-c2ccccc2O)n1 | -37 | 56* | i | i
Cc1cccc(C)c1C(=NCCN(C)C)c1ccccc1 | 26 | 14 | i | i
O=C1c2ccccc2C(=O)N1CCSc1nc2ccccc2c(=O)n1CCCN1CCOCC1 | 2 | 1 | i | i
CSc1ccc(CCNC(=O)CN2C(=O)CCSc3ccccc32)cc1 | -13 | -3 | i | i
CNc1nc(C)c([N+](=O)[O-])c(Nc2ccc(OC)cc2)n1 | -1 | -1 | i | i
COc1ccc(Cc2c3cc(OC)c(OC)cc3cc[n+]2C)cc1OC | -6 | -1 | i | 12*
COc1cc(C(=O)NNC(=S)NC(=O)c2ccccc2C)cc(OC)c1OC | -3 | -5 | i | i
Cc1ccc(OCCCCn2ccnc2)c(Cl)c1 | -2 | 61* | i | i
Clc1ccc(OCCOCCNCc2ccccc2)cc1Cl | 7 | 37 | i | i
CC(C)(C)n1nnnc1C(c1cccc(C#N)c1)N1CCCCCC1 (stereo not given) | 6 | -2 | i | i
O=C(Nc1ccc(Oc2ccc(NC(=O)Nc3ccc([N+](=O)[O-])cc3)cc2)cc1)Nc1ccc([N+](=O)[O-])cc1 | 31 | 67* | i | i
Cc1cc2oc(=O)c(CC(=O)NCCCN(C)C)c(C)c2c2occ(C(C)(C)C)c12 | 7 | 59* | i | i
c1ccc(CC2CCN(C3=Nc4cccc5cccc3c45)CC2)cc1 | -12 | 66* | i | i
CC(C)(C)C(=O)Nc1nc(=S)ss1 | -10 | 3 | -5.5* | i
CC(=O)Nc1cccc(NC(=O)CSc2nc3c(=O)n(C)c(=O)n(C)c3n2C)c1 | -11 | -4 | i | i
CC(NC(=O)Cn1c(=O)[nH]c2ccsc2c1=O)C12CC3CC(CC(C3)C1)C2 (stereo not given) | 0 | 10 | i | i
CC(=O)[C@]1(O)Cc2c(O)c3c(c(O)c2[C@@H](O[C@H]2C[C@H](N)[C@H](O)[C@H](C)O2)C1)C(=O)c1ccccc1C3=O | 5 | 55* | i | i
CCC1=Nc2cc(C(=O)NCCCOC)ccc2Sc2ccccc21 | -13 | 56* | i | i
Cc1cc(C)nc(-n2nc(C)c(Sc3ccc(F)cc3)c2N)n1 | -17 | 58* | i | i

From PubChem BioAssay
